# Most compounds without a hit are left out; they make up all but 8.4% or so of the library.
# E coli WT exp: growth inhibitors of E. coli BW25113 wild type. 98,000 compounds, 0.15% hits. AID 710. OD600 absorbance. growth inhibition, % at 100 µM;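 active = growth inhibition above about 50% at one test dose, limit read from the data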;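 also: growth measured after 20 h incubation at 37 °C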
# Cav32 inh: blocks human Cav3.2 T-type calcium channel. Cav3.2-expressing cells, Fluo-4 calcium fluorescence FDSS; stronger effect = lower value. 100,000 compounds, 4% hits. O95180. B-score at 10 µM. AID 449739;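 active = single-dose well whose peak fluorescence ratio is a statistical outlier from its plate by either plate-standardised score or position-corrected B-score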
# Target sequence (O95180 whole entry, looked up): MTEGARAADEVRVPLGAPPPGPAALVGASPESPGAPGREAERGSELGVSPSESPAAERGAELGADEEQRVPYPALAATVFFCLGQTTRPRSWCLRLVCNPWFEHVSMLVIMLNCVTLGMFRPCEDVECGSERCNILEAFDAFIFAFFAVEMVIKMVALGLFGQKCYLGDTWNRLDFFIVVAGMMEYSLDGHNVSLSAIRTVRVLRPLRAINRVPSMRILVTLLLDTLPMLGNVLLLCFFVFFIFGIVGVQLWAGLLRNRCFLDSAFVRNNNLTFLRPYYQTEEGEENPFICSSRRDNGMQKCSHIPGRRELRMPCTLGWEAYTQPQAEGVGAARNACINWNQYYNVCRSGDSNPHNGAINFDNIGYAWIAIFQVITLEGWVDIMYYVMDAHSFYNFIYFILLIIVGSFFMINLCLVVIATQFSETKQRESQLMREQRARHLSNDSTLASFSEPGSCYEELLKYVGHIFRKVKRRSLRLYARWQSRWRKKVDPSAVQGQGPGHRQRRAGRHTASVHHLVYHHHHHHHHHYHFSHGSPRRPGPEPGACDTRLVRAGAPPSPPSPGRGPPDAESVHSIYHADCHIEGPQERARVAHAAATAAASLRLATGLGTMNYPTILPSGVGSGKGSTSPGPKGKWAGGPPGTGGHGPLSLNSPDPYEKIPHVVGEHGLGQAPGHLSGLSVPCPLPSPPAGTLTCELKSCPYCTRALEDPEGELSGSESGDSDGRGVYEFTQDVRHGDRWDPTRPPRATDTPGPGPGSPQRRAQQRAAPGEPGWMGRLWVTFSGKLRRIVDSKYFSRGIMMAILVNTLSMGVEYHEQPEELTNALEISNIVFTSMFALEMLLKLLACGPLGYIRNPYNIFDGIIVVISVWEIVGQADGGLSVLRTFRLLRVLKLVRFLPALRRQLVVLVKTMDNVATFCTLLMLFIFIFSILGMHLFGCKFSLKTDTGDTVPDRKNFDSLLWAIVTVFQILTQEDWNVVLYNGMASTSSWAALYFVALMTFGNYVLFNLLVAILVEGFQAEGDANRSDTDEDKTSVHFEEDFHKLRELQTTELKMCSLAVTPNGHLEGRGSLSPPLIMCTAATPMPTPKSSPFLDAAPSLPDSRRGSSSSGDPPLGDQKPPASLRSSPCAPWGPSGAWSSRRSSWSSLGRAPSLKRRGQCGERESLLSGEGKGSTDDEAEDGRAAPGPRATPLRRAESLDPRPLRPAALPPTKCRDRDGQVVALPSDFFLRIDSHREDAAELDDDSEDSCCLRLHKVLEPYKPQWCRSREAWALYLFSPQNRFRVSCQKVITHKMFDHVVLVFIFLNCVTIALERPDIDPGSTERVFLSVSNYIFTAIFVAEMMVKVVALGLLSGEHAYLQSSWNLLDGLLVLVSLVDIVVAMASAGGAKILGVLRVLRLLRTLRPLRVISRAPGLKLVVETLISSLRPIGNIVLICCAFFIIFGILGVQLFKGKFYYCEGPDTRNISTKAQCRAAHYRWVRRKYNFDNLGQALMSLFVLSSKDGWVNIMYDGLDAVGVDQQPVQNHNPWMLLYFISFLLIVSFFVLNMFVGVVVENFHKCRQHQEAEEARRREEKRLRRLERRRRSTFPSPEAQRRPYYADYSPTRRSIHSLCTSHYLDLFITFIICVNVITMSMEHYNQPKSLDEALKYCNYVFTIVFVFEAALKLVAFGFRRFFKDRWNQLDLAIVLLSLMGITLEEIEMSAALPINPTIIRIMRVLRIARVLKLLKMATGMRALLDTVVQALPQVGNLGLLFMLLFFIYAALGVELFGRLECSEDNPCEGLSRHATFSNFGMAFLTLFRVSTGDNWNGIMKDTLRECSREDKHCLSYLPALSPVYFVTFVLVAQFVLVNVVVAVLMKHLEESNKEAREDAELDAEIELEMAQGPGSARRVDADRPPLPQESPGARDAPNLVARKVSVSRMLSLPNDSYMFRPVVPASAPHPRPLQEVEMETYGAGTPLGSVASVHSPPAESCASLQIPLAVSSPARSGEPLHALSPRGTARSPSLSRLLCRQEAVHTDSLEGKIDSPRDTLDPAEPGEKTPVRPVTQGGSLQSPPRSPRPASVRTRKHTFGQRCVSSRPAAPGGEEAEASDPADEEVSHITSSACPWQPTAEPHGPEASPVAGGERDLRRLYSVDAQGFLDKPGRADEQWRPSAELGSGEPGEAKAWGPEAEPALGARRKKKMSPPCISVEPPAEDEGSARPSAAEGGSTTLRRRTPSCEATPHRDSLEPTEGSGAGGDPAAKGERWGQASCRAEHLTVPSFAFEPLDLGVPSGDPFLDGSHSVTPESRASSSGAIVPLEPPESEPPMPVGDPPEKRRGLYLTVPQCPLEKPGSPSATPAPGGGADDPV
# tolC growth inh: blocks growth of E. coli BW25113 tolC mutant; OD615; 65,000 compounds, 2.2% hits; growth inhibition, % at 10 µM (by protocol); AID 573;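 active = growth inhibition at or above a cutoff equal to the mean over every tested compound plus 3 SD, cut at about 60% in these data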;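 also: growth measured after 20 h incubation at 37 °C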
#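 Test system: tolC-deleted E. coli BW25113 | Medium: LB with kanamycin 50 µg/mL | Compound dosing: Single concentration, 10 µM final per compound | Schedule: 37 °C, 20 h exposure | Measured by: OD at 615 nm | Evaluation: Percent growth inhibition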
# PostGolgi yeast: growth inhibition of a yeast mutant, post-Golgi transport screen; post-Golgi transport phenotypic cell assay; inhibition, % at 10 µM; 98,000 compounds, 0.9% hits; AID 739;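 also: yeast cells grown in 1536-well plates; yeast grown about 18 h at 30C before absorbance read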
# PostGolgi ctrl: growth of the yeast control strain, post-Golgi counter-screen; efflux-deficient yeast background strain, growth absorbance A615, 16 h; inhibition, % at 10 µM; AID 738; 98,000 compounds, 5% hits
# Starred values were filed as active, the others as inactive; · = not tested or not shown. Rule as the data show it, unless noted: active = inhibition above about 30%; inactive = the rest.
SMILES,E coli WT exp,Cav32 inh,tolC growth inh,PostGolgi yeast,PostGolgi ctrl
O=S(=O)(Nc1ccc(Cc2ccncc2)cc1)c1cccs1,12,-0.008,·,-2,9
O=C(CSc1nnnn1C1CCCCC1)Nc1cccc(NC(=O)c2ccco2)c1,-5,-3.8,73*,-8,16
CCC(=O)N1CCc2cc(Br)cc(S(=O)(=O)N3CCCCCC3)c21,-1,-0.87,31,8,36*
CC12CCC(CC1)C(C)(C)O2,·,0.45,·,·,·
Cc1ccc(C)c(C(=O)NCCN(C)C)c1,0,1.1,-13,-7,9
c1ccc(N2CCN(c3ccccc3)C2c2ccncc2)cc1,-2,-2.2,·,7,31*
O=C(c1cccs1)N1CCN(C(=O)C(c2ccccc2)c2ccccc2)CC1,5,-0.7,·,10,17
COc1ccc(/C=N/Nc2ncc(-c3ccccc3)cn2)c(OC)c1,·,-0.7,·,·,·
Cc1cc(C(=O)Nc2nc3c(s2)CCCC3)no1,1,-0.68,1,4,19
O=C(Cn1nnc(-c2cccs2)n1)N1c2ccccc2Sc2ccc(C(F)(F)F)cc21,·,-5.4*,·,·,·
CC(CCc1ccccc1)NC(=O)c1nnc(Cc2ccc(Cl)cc2)o1 (configuration not stated),-9,·,·,-5,10
COc1ccc(C(=O)C(OC(=O)CNC(=O)c2ccco2)c2ccccc2)cc1 (configuration not stated),4,-2.6,5,-1,-5
CCOC(=O)N1CCC(Nc2ccc3nnc(-c4ccccc4)n3n2)CC1,3,2.7*,19,-15,10
Cc1ccc(C(=O)N/C(=C\c2ccc(-c3cc(Cl)ccc3Cl)o2)C(=O)NCc2cccnc2)cc1,-23,·,·,1,9
O=C(Nc1ccc(Cl)cc1)N(Cc1cccs1)Cc1cccs1,-24,-0.035,95*,2,35*
Cc1cc(N2CCC(C)CC2)nc(-n2nc(C)cc2C)n1,19,-0.1,100*,0,10
Cc1nn(C(C)(C)C)c(OC(=O)c2ccco2)c1Sc1ccccc1,7,-1,·,4,36*
CCOC(=O)NC(=O)COC(=O)Cc1cc(OC)c(OC)c(OC)c1,5,-0.047,-12,-2,7
O=C(Nc1nnc(-c2ccccc2)o1)c1nc2ccccc2s1,·,-0.27,73*,·,·
Cc1ccc(C2CC(c3ccccc3C)n3nc(N)nc3N2)cc1 (configuration not stated),-8,0.1,14,-8,-1
Cc1nn(Cc2ccc(Cl)cc2)c(C)c1NC(=O)c1noc2c1CCCCC2,10,-1.9,84*,4,15
O=C(/C=C/c1cccs1)Nc1nc(-c2ccccc2)cs1,-11,0.022,·,-3,33*
C=CCn1cc(C(=O)NCc2ccco2)c(=O)c2cc(S(=O)(=O)N3CCCCCC3)ccc21,-22,-4.9*,68*,-8,3
O=C(Nc1ccccc1)OCC1CCCN2CCCCC12 (configuration not stated),2,-0.084,-8,7,5
OC(c1ccccc1)(c1ccc(F)cc1)C(c1ccccc1)N1CCOCC1 (configuration not stated),-3,-2.8*,·,7,31*
SMILES,E coli WT exp,Cav32 inh,tolC growth inh,PostGolgi yeast,PostGolgi ctrl
COc1ccc(-c2nc(C#N)c(NC(C)c3ccccc3)o2)cc1OC (configuration not stated),-7,·,12,11,8
CCn1c(/C=N/n2cnnc2)nc2ccccc21,-2,0.39,1,0,6
Cc1cccc(NC(=O)Cn2c(=O)n(Cc3ccco3)c(=N)c3c4c(sc32)COC(C)(C)C4)c1,3,-4.2*,·,24,-7
Cc1cc(C)c2nc(C(F)(F)F)nc(NCCCN3CCOCC3)c2c1,5,-3.6,·,41*,30
C#CCNC(=O)C1=C[C@H](c2ccc3c(c2)OCO3)[C@@H](CCCO)[C@H](OCC)O1,·,0.0053,·,·,·
Cc1ccc(-n2c(C)nc3c(cnn3-c3ccc(F)cc3)c2=O)cc1,2,·,-22,4,6
CC1(C)NC(=O)N(CCCCOc2ccc3ccccc3c2Cl)C1=O,0,-1.3,·,-2,41*
CCOC(=O)CS(=O)(=O)c1nc(-c2ccc(F)cc2)cc(C(F)(F)F)n1,4,0.85,18,8,48*
N#Cc1ccc(CSc2ncnc3c2cnn3Cc2ccccc2)cc1,-16,-0.75,38,-1,39*
CC1(C)C(=O)C2(CCCCC2)C(=O)OC1c1ccc(O)cc1 (configuration not stated),11,0.86,37,4,9
CC(C)Oc1ccc(/C(O)=C2/C(=O)C(=O)N(CCCN3CCOCC3)C2c2ccncc2)cc1 (configuration not stated),·,·,-14,·,·
Cc1ccc(NC(=O)CN(c2ccccc2)S(=O)(=O)N(C)C)cc1C,·,-3.6*,·,·,·
CCOC(=O)C(O)(C1C(=O)CC(C)(C)CC1=O)C(F)(F)F (configuration not stated),1,-0.88,8,-8,6
c1ccc2sc(Cc3nnc4n3CCCCC4)nc2c1,-3,0.23,-14,-2,41*
O=S(=O)(NCc1cc(-c2ccccc2Cl)no1)c1ccc(Cl)cc1,0,-7.2*,·,5,24
O=C(Nc1ccc2c(c1)OCO2)c1ccc2nc[nH]c2c1,-5,0.69,·,4,8
CC(c1nnc(SCC(=O)Nc2ccc3[nH]c(=O)[nH]c3c2)n1Cc1ccccc1)N(C)C (configuration not stated),9,0.99,-5,-7,5
COc1ccc(OC)c(-c2cc(C3CCN(c4cc(Cl)nc(N)n4)CC3)[nH]n2)c1,-2,·,·,-4,34*
O=C(Nc1cc(C(F)(F)F)ccc1N1CCCCC1)c1cccc([N+](=O)[O-])c1,-11,-0.78,·,2,29
CCOc1ccc(-n2c(COc3ccc(C)cc3)nnc2SCC(N)=O)cc1,5,-1.2,18,2,-1
O=C(c1nnc(Cc2ccc(Cl)cc2)o1)N1CCc2ccccc2C1,·,-5.7*,34,·,·
Cc1cc(Nc2cnc3ccccc3n2)n(-c2ccccc2)n1,7,-4.6*,·,5,22
CCC(C)(C(=O)NC1CCCC1)N(C(=O)c1ccccn1)c1ccc(C)cc1 (configuration not stated),11,1.4,·,3,-1
CCOC(=O)CS(=O)(=O)c1nc(-c2ccccc2)cc(C(F)(F)F)n1,·,0.96,15,·,·
Cc1cccnc1NC(=O)Cn1nc(C)c([N+](=O)[O-])c1C,-4,-0.17,·,0,1
O=C(NCCc1ccccc1)[C@@H]1CC=C[C@@H]2CCN(Cc3ccccc3)C(=O)[C@@H]21,·,-0.84,·,·,·
O=C1c2ccccc2-c2onc3ccc(NCc4ccco4)c1c23,-9,-4.1*,5,-5,34*
